Series [1] has as its system Mus musculus. Kind of series: Antidepressant activity in po dosed ICEM:CET (SPF Caw) mouse assessed as antagonism of reserpine-induced blepharospasm administered via gavage 30 mins before reserpine challenge measured 1 hr after reserpine treatment. Type of series: functional. The following applies: Mus musculus, ICEM:CET(SPF Caw), po; read-out: ED50. An outline of the steps: (§1)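 Groups of ten male mice (18-22 g), fasted 9 h with water until 2 h pre-test. Oral gavage in 0.5% Methocel at doses below the 25 mg/kg screen, 30 min before reserpine 2.5 mg/kg ip. Blepharospasm scored blind at 1 h, rectal temperature at 4 h. ED50 estimated by eye-fit linear plots on semilogarithmic paper.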

The subject of series [2] is Mus musculus. Kind of series: Anticonvulsant activity in po dosed ICEM:CET (SPF Caw) mouse assessed as antagonism of pentylenetetrazole-induced flexor-extensor tonic convulsions administered via gavage 30 mins before pentylenetetrazole challenge. Type of series: functional. The following applies: Mus musculus, ICEM:CET(SPF Caw), po; read-out: ED50. An outline of the steps: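 Male mice, 18-22 g, dosed orally by gavage in 0.5% Methocel (0.1 mL/10 g), starting at a 50 mg/kg screening dose, then graded doses. Pentylenetetrazole 130 mg/kg ip given 30 min later. Ten mice per dose and for controls. Dose preventing flexor-extensor tonic convulsions in 50% of animals read from dose-response curves (ED50).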

Series [3] can be described thus: Orientative acute toxicity in po dosed ICEM:CET (SPF Caw) mouse administered via gavage measured for 60 mins after drug dosing by Irwin's test. Type of series: organism-based. The following applies: ICEM:CET (SPF Caw), in vivo. An outline of the steps:
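Male ICEM:CET (SPF Caw) mice, 18-22 g. Oral gavage, suspended or dissolved in 0.5% Methocel at 0.1 mL/10 g body weight. Doses of at least 25, 50, 100, 200, 400 and 800 mg/kg, four animals per dose. Animals were observed closely for 60 min after dosing during Irwin's symptomatologic test, and an approximate LD50 was estimated.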

The subject of series [4] is Mus musculus. The series is described as follows: Antidepressant activity in po dosed ICEM:CET (SPF Caw) mouse assessed as antagonism of reserpine-induced hypothermia administered via gavage 30 mins before reserpine challenge measured 4 hrs after reserpine treatment. The following applies: Mus musculus, ICEM:CET(SPF Caw), po; read-out: ED50. It counts as functional. An outline of the steps: as §1

One may read the ED50 as the midpoint of the dose-response relation. By LD50 is commonly meant the dose expected to kill half of the subjects tested. On to `CNC1CN(C2c3ccccc3C3(CC3)c3ccccc32)C1`, for which the results for the 50% effective dose (ED50) with Mus musculus [1], with Mus musculus [2] and with Mus musculus [4] were 4.4 mg/kg, 18.5 mg/kg and 11.4 mg/kg, respectively. The compound further gave a median lethal dose (LD50) at 1 h in series [3] of 200 mg/kg.

For the compound `CNCC1CCN1C1c2ccccc2CCc2ccccc21` (stereo not drawn), the results for the ED50 in the series on Mus musculus [1], in the series on Mus musculus [2] and in the series on Mus musculus [4] were over 25 mg/kg, over 50 mg/kg and over 25 mg/kg, respectively. In series [3], this compound displayed an LD50 at 1 h of over 800 mg/kg.

With `CN(C)C1CN(C2c3ccccc3CCc3ccc(Cl)cc32)C1` (stereo not drawn), the results for the ED50 in the series with Mus musculus [1], with Mus musculus [2] and in the series on Mus musculus [4] were 12.5 mg/kg, 29.9 mg/kg and 8.6 mg/kg, respectively. Besides, the LD50 at 1 h in series [3] came out at 400 mg/kg.

Regarding `CNC1CN(C2c3ccccc3COc3ccccc32)C1` (stereo not drawn), the figures for the ED50 in the series with Mus musculus [1], in the series on Mus musculus [2] and in the series on Mus musculus [4] were 2.6 mg/kg, 21.5 mg/kg and 15 mg/kg, respectively. For the same compound, in series [3], the LD50 at 1 h stood at 200 mg/kg.

With `CNC1CN(C2c3ccccc3CCc3ccc(OC)cc32)C1` (stereo not drawn), the ED50 in the series with Mus musculus [1] is 14 mg/kg; in the series with Mus musculus [2], over 50 mg/kg; in the series with Mus musculus [4], over 25 mg/kg. In series [3], the LD50 at 1 h is 200 mg/kg.

On to `CNC1CN(C2c3ccccc3CCc3ccccc32)C1C` (stereo not drawn), for which the figures for the ED50 in the series on Mus musculus [1], with Mus musculus [2] and with Mus musculus [4] were 9 mg/kg, 25 mg/kg and 10.5 mg/kg, respectively. In series [3], the LD50 at 1 h was found to be 400 mg/kg.

In the case of `c1ccc2c(c1)CCc1ccccc1C2N1CC(NC2CCCCC2)C1`, the ED50 with Mus musculus [1] was over 25 mg/kg; with Mus musculus [2] it was over 50 mg/kg; in the series on Mus musculus [4], over 25 mg/kg. The same compound registered an LD50 at 1 h in series [3] of 400 mg/kg.

With `c1ccc2c(c1)CCc1ccccc1C2N1CC(N2CCOCC2)C1`, the figures for the 50% effective dose (ED50) in the series on Mus musculus [1], in the series on Mus musculus [2] and in the series with Mus musculus [4] were 17 mg/kg, 46.9 mg/kg and over 25 mg/kg, respectively. This compound had an LD50 at 1 h in series [3] of over 800 mg/kg.

Take `CN(C)C1CN(C2c3ccccc3CSc3ccc(Cl)cc32)C1` (stereo not drawn): the results for the median effective dose (ED50) in the series with Mus musculus [1], in the series with Mus musculus [2] and in the series with Mus musculus [4] were over 25 mg/kg, 50 mg/kg and over 25 mg/kg, respectively. Moreover, in series [3], the median lethal dose (LD50) at 1 h came to 400 mg/kg.

As for `CNC1CN(C2c3ccccc3CSc3ccccc32)C1` (stereo not drawn), the ED50 is 12 mg/kg with Mus musculus [1], 14.7 mg/kg with Mus musculus [2] and over 25 mg/kg in the series with Mus musculus [4]. The LD50 at 1 h in series [3] amounted to 200 mg/kg.

In the case of `CNC1CN(C2c3ccccc3CCc3ccc(Cl)cc32)C1` (stereo not drawn), the values for the median effective dose (ED50) in the series on Mus musculus [1], in the series with Mus musculus [2] and with Mus musculus [4] were over 25 mg/kg, 27.9 mg/kg and over 25 mg/kg, respectively. The LD50 at 1 h in series [3] came out at 400 mg/kg.

For the compound `CNC1CN(C(c2ccccc2)c2ccccc2)C1`, the ED50 in the series on Mus musculus [1] was 3.5 mg/kg; in the series with Mus musculus [2], 9.6 mg/kg; in the series on Mus musculus [4], over 25 mg/kg. For the same compound, the LD50 at 1 h in series [3] was 200 mg/kg.

In the case of `c1ccc(CNC2CN(C3c4ccccc4CCc4ccccc43)C2)cc1`, the ED50 is 12 mg/kg in the series on Mus musculus [1], over 50 mg/kg with Mus musculus [2] and over 25 mg/kg with Mus musculus [4]. Besides, in series [3], the LD50 at 1 h was 800 mg/kg.

With `NC1CN(C2c3ccccc3CCc3ccccc32)C1`, the ED50 with Mus musculus [1] turned out to be 5 mg/kg; in the series with Mus musculus [2] it was 17 mg/kg; with Mus musculus [4] it was 12 mg/kg. Further, the LD50 at 1 h in series [3] was 200 mg/kg.

As for `CC(C)NC1CN(C2c3ccccc3COc3ccccc32)C1` (stereo not drawn), the ED50 came to 3.9 mg/kg in the series with Mus musculus [1], 27 mg/kg with Mus musculus [2] and 24.5 mg/kg with Mus musculus [4]. In series [3], this compound came in with a 50% lethal dose (LD50) at 1 h of 200 mg/kg.

`CNC1CN(C2c3ccccc3CCc3ccccc32)C1`: the values for the ED50 with Mus musculus [1], with Mus musculus [2] and with Mus musculus [4] were 2.9 mg/kg, 13.4 mg/kg and 7.3 mg/kg, respectively. In series [3], this compound had an LD50 at 1 h of 400 mg/kg.

As for `CNC1CN(C2c3ccccc3COc3ccc(Cl)cc32)C1` (stereo not drawn), the figures for the ED50 with Mus musculus [1], in the series on Mus musculus [2] and in the series with Mus musculus [4] were over 25 mg/kg, 15.4 mg/kg and over 25 mg/kg, respectively. Besides, in series [3], the LD50 at 1 h was 100 mg/kg.

As to `CNC1CN(C2c3ccccc3C=Cc3ccccc32)C1`, the ED50 in the series on Mus musculus [1] is over 25 mg/kg; in the series on Mus musculus [2], over 50 mg/kg; in the series on Mus musculus [4], over 25 mg/kg. Further, in series [3], the median lethal dose (LD50) at 1 h amounted to 200 mg/kg.

As for `CCNC1CN(C2c3ccccc3CCc3ccccc32)C1`, the ED50 in the series on Mus musculus [1] worked out at 10 mg/kg; with Mus musculus [2], 16.7 mg/kg; with Mus musculus [4] it was 12.5 mg/kg. Further, in series [3], the LD50 at 1 h turned out to be 200 mg/kg.

Take `COc1ccc2c(c1)C(N1CC(N(C)C)C1)c1ccccc1CO2` (stereo not drawn): the results for the ED50 with Mus musculus [1], with Mus musculus [2] and in the series with Mus musculus [4] were over 25 mg/kg, over 50 mg/kg and over 25 mg/kg, respectively. In series [3], this compound had an LD50 at 1 h of 400 mg/kg.

For the compound `CN(C)CCCN1c2ccccc2CCc2ccccc21.Cl` [IMIPRAMINE HYDROCHLORIDE], the ED50 in the series with Mus musculus [1] is 1.6 mg/kg; in the series on Mus musculus [2] it was 19.4 mg/kg; in the series with Mus musculus [4], 12.3 mg/kg. In series [3], this compound showed an LD50 at 1 h of 200 mg/kg.

Regarding `CNC1CN(C2c3ccccc3COc3ccc(OC)cc32)C1` (stereo not drawn), the 50% effective dose (ED50) was over 25 mg/kg in the series with Mus musculus [1], 45.8 mg/kg in the series on Mus musculus [2] and over 25 mg/kg in the series with Mus musculus [4]. This compound showed an LD50 at 1 h in series [3] of 200 mg/kg.

Values taken from ChEMBL document CHEMBL3227978, “Azetidine derivatives of tricyclic antidepressant agents” (J Med Chem, 1979).
